# Assay results published in ChEMBL document CHEMBL2390864, “Artemisinin-derived dimer phosphate esters as potent anti-cytomegalovirus (anti-CMV) and anti-cancer agents: a structure-activity study” (Bioorg Med Chem, 2013).
# How the values were obtained:
# [1] = Therapeutic index, ratio of IC50 for PHA-stimulated human PBMC cells to IC50 for human JURKAT-TALL cells; type: cell-based; conditions: PHA-stimulated PBMC cells versus JURKAT-TALL cells, read-out: Ratio IC50
# Procedure, shortened: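 The therapeutic index is the IC50 in PHA-stimulated PBMCs (PHA 10 µg/ml for 24 h, then drug for 48 h, AlamarBlue) divided by the IC50 in Jurkat cells (drug for 48 h, AlamarBlue).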
# PBMC = assay: Cytotoxicity against PHA-stimulated human PBMC cells after 48 hrs by Alamar Blue assay; type: cell-based
# Procedure, shortened: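 PBMCs came from 4 consenting healthy volunteers and were stimulated with phytohemagglutinin (10 µg/ml) for 24 h. Drug or vehicle was then added for a further 48 h, and viability was read by AlamarBlue. IC50 is the average of 4 experiments, each run in triplicate.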
# Cytomegalovirus = assay: Antiviral activity against Cytomegalovirus infected in HFF after 72 hrs by luciferase reporter gene assay; type: functional, organism-based; conditions: Human betaherpesvirus 5, 72 h
# Procedure, shortened: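 Human foreskin fibroblasts (HFFs) were infected with CMV and treated with compound across a dose range. Luciferase activity was read at 72 h post infection as a marker of late CMV gene expression. EC50 was derived from this read-out.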
# [2] = Cytotoxicity against human JURKAT-TALL cells after 48 hrs by Alamar Blue assay; type: functional, cell-based
# Procedure, shortened: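 Jurkat T-ALL cells were treated with compound for 48 h, and growth inhibition was read by AlamarBlue assay to give IC50.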
# [3] = Selectivity index, ratio of CC50 for HFF to EC50 for Cytomegalovirus
SMILES,selectivity ratio [1],IC50 (PBMC),EC50 (Cytomegalovirus),IC50 [2],Ratio CC50/EC50 [3]
C[C@H]1[C@@H](CC(COP(=S)(Oc2ccccc2)Oc2ccccc2)C[C@H]2O[C@@H]3O[C@@]4(C)CC[C@H]5[C@H](C)CC[C@@H]([C@H]2C)[C@@]35OO4)O[C@@H]2O[C@@]3(C)CC[C@H]4[C@H](C)CC[C@@H]1[C@@]24OO3 (stereo partly specified),> 22.9,> 40000 nM,78 nM,1750 nM,–
C[C@H]1[C@@H](CC(COP(=O)(O)Oc2ccccc2)C[C@H]2O[C@@H]3O[C@@]4(C)CC[C@H]5[C@H](C)CC[C@@H]([C@H]2C)[C@@]35OO4)O[C@@H]2O[C@@]3(C)CC[C@H]4[C@H](C)CC[C@@H]1[C@@]24OO3 (stereo partly specified),–,> 40000 nM,> 300 nM,7440 nM,–
CC(C)c1ccc(OP(=O)(OCC(C[C@H]2O[C@@H]3O[C@@]4(C)CC[C@H]5[C@H](C)CC[C@@H]([C@H]2C)[C@@]35OO4)C[C@H]2O[C@@H]3O[C@@]4(C)CC[C@H]5[C@H](C)CC[C@@H]([C@H]2C)[C@@]35OO4)Oc2ccc(C(C)C)cc2)cc1 (stereo partly specified),> 78.3,> 40000 nM,300 nM,511 nM,–
C[C@H]1[C@@H](CC(COP(=O)(Oc2ccccc2)Oc2ccccc2)C[C@H]2O[C@@H]3O[C@@]4(C)CC[C@H]5[C@H](C)CC[C@@H]([C@H]2C)[C@@]35OO4)O[C@@H]2O[C@@]3(C)CC[C@H]4[C@H](C)CC[C@@H]1[C@@]24OO3 (stereo partly specified),14.8,1480 nM,39 nM,100 nM,1500
Cc1cccc(C)c1OP(=O)(OCC(C[C@H]1O[C@@H]2O[C@@]3(C)CC[C@H]4[C@H](C)CC[C@@H]([C@H]1C)[C@@]24OO3)C[C@H]1O[C@@H]2O[C@@]3(C)CC[C@H]4[C@H](C)CC[C@@H]([C@H]1C)[C@@]24OO3)Oc1c(C)cccc1C (stereo partly specified),> 135,> 40000 nM,71 nM,296 nM,–
C[C@H]1[C@H](OC(=O)CCC(=O)O)O[C@@H]2O[C@@]3(C)CC[C@H]4[C@H](C)CC[C@@H]1[C@@]24OO3 [SODIUM ARESUNATE],4,27400 nM,18500 nM,6890 nM,–
C[C@H]1[C@@H](CC(COP(=O)(Oc2ccc(Cl)cc2)Oc2ccc(Cl)cc2)C[C@H]2O[C@@H]3O[C@@]4(C)CC[C@H]5[C@H](C)CC[C@@H]([C@H]2C)[C@@]35OO4)O[C@@H]2O[C@@]3(C)CC[C@H]4[C@H](C)CC[C@@H]1[C@@]24OO3 (stereo partly specified),> 263,> 40000 nM,66 nM,152 nM,–
C[C@H]1[C@@H](CC(CO)C[C@H]2O[C@@H]3O[C@@]4(C)CC[C@H]5[C@H](C)CC[C@@H]([C@H]2C)[C@@]35OO4)O[C@@H]2O[C@@]3(C)CC[C@H]4[C@H](C)CC[C@@H]1[C@@]24OO3 (stereo partly specified),–,–,160 nM,–,–
C[C@H]1[C@@H](CC(COP2(=S)Oc3ccccc3-c3ccccc3O2)C[C@H]2O[C@@H]3O[C@@]4(C)CC[C@H]5[C@H](C)CC[C@@H]([C@H]2C)[C@@]35OO4)O[C@@H]2O[C@@]3(C)CC[C@H]4[C@H](C)CC[C@@H]1[C@@]24OO3 (stereo partly specified),> 20.7,> 40000 nM,70 nM,1930 nM,–
C[C@H]1[C@@H](CC(COP(=O)(OC2CCCCC2)OC2CCCCC2)C[C@H]2O[C@@H]3O[C@@]4(C)CC[C@H]5[C@H](C)CC[C@@H]([C@H]2C)[C@@]35OO4)O[C@@H]2O[C@@]3(C)CC[C@H]4[C@H](C)CC[C@@H]1[C@@]24OO3 (stereo partly specified),7.1,2030 nM,44 nM,287 nM,–
CO[C@H]1O[C@@H]2O[C@@]3(C)CC[C@H]4[C@H](C)CC[C@@H]([C@H]1C)[C@@]24OO3,–,> 100000 nM,5300 nM,> 30000 nM,–
C[C@H]1[C@@H](CC(COP2(=O)Oc3ccccc3-c3ccccc3O2)C[C@H]2O[C@@H]3O[C@@]4(C)CC[C@H]5[C@H](C)CC[C@@H]([C@H]2C)[C@@]35OO4)O[C@@H]2O[C@@]3(C)CC[C@H]4[C@H](C)CC[C@@H]1[C@@]24OO3 (stereo partly specified),10.4,2280 nM,72 nM,220 nM,–
COc1cccc2c1C(=O)c1c(O)c3c(c(O)c1C2=O)C[C@@](O)(C(=O)CO)C[C@@H]3O[C@H]1C[C@H](N)[C@H](O)[C@H](C)O1 [DOXORUBICIN],–,271 nM,–,9.6 nM,–
